Tested on: L02 cells
Test: In vitro cytotoxicity assay on normal L02 cells
Format: cell-based
Conditions: 10 μmol/L, 24 h, CCK8
Method in brief: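 L02 cells grown in DMEM with 10% FBS and 1% penicillin-streptomycin at 37 °C, 5% CO2. Seeded at 5 × 10^3 cells/well, then 24 h before test compound at 10 μmol/L was added for another 24 h. Medium removed, 10% CCK8 added for 1 h at 37 °C. Absorbance read and viability calculated.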

Structure (SMILES): COc1nc(OCc2cccc(-c3ccccc3)c2C)ccc1CNCCNC(C)=O [BMS-202]
- Cytotoxicity on normal L02 cells: obvious cytotoxicity
